Results reported in ChEMBL document CHEMBL2412964, “Discovery of novel tetrahydro-pyrazolo [4,3-c] pyridines for the treatment of neuropathic pain: synthesis and neuropharmacology” (Eur J Med Chem, 2013).

Legend:
[1] = test system: Mus musculus; assay: Neurotoxicity in Swiss albino mouse assessed as minimal motor impairment at 300 mg/kg after 4 hrs by rotarod test; type: toxicity, organism-based; set-up: dose 300 mg/kg; conditions: in vivo
In short: (§1)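 Swiss albino mice of either sex, 20-25 g, dosed at 30, 100 and 300 mg/kg, three per group. Minimal motor impairment scored by rotarod at 0.5 and 4.0 h after dosing. Reported value is the lowest dose giving impairment in half or more of the mice.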

[2] = test system: Mus musculus; assay: Antinociceptive activity in Swiss albino mouse assessed as inhibition of formalin-induced flinching at 5 mg/kg administered 30 mins prior to test measured for 10 to 30 mins relative to control; type: functional
[3] = test system: Mus musculus; assay: Antinociceptive activity in Swiss albino mouse assessed as inhibition of formalin-induced flinching at 5 mg/kg administered 30 mins prior to test measured up to 5 mins relative to control; type: functional
[4] = test system: Mus musculus; assay: Antinociceptive activity in Swiss albino mouse assessed as inhibition of acetic acid-induced writhing at 5 mg/kg administered 30 mins prior to acetic acid-challenge measured for 30 mins relative to control; type: functional
[5] = test system: Mus musculus; assay: Neurotoxicity in Swiss albino mouse assessed as minimal motor impairment at 300 mg/kg after 0.5 hrs by rotarod test; type: toxicity, organism-based; set-up: dose 300 mg/kg; conditions: in vivo; in short: as §1
[6] = test system: Rattus norvegicus; assay: Antinociceptive activity in Wistar rat partial sciatic nerve ligation model assessed as reversal of spontaneous pain response at 100 mg/kg, ip after 30 mins (reference value: 3.2 +/- 0.3%); type: functional; conditions: route intraperitoneal
[7] = test system: Rattus norvegicus; assay: Antinociceptive activity in Wistar rat partial sciatic nerve ligation model assessed as reversal of spontaneous pain response at 100 mg/kg, ip after 120 mins (reference value: 1.2 +/- 0.1%); type: functional; conditions: route intraperitoneal
[8] = test system: Rattus norvegicus; assay: Antinociceptive activity in Wistar rat partial sciatic nerve ligation model assessed as reversal of cold allodynia at 100 mg/kg, ip after 120 mins (reference value: 1.5 +/- 0.5%); type: functional; conditions: route intraperitoneal
[9] = test system: Rattus norvegicus; assay: Antinociceptive activity in Wistar rat chronic constriction injury model assessed as reversal of mechanical allodynia at 100 mg/kg, ip after 120 mins (reference value: 5.3 +/- 0.5%); type: functional; conditions: route intraperitoneal
[10] = test system: Rattus norvegicus; assay: Antinociceptive activity in Wistar rat chronic constriction injury model assessed as reversal of spontaneous pain response at 100 mg/kg, ip after 30 mins (reference value: 8.9 +/- 4.6%); type: functional; conditions: route intraperitoneal
[11] = test system: Mus musculus; assay: Antinociceptive activity in Swiss albino mouse assessed as inhibition of formalin-induced flinching at 100 mg/kg administered 30 mins prior to test measured up to 5 mins relative to control; type: functional
[12] = test system: Rattus norvegicus; assay: Antinociceptive activity in Wistar rat chronic constriction injury model assessed as reversal of tactile allodynia at 100 mg/kg, ip after 120 mins (reference value: 4.1 +/- 2.1%); type: functional; conditions: route intraperitoneal
[13] = test system: Mus musculus; assay: Antinociceptive activity in Swiss albino mouse assessed as inhibition of formalin-induced flinching at 100 mg/kg administered 30 mins prior to test measured for 10 to 30 mins relative to control; type: functional
[14] = test system: Rattus norvegicus; assay: Antinociceptive activity in Wistar rat partial sciatic nerve ligation model assessed as reversal of mechanical allodynia at 100 mg/kg, ip after 60 mins (reference value: 2.8 +/- 0.3%); type: functional; conditions: route intraperitoneal
[15] = test system: Rattus norvegicus; assay: Antinociceptive activity in Wistar rat chronic constriction injury model assessed as reversal of cold allodynia at 100 mg/kg, ip after 60 mins (reference value: 6.3 +/- 1.9%); type: functional; conditions: route intraperitoneal
[16] = test system: Rattus norvegicus; assay: Antinociceptive activity in Wistar rat partial sciatic nerve ligation model assessed as reversal of tactile allodynia at 100 mg/kg, ip after 60 mins (reference value: 12.5 +/- 1.2%); type: functional; conditions: route intraperitoneal
[17] = test system: Rattus norvegicus; assay: Antinociceptive activity in Wistar rat chronic constriction injury model assessed as reversal of mechanical allodynia at 100 mg/kg, ip after 30 mins (reference value: 4.7 +/- 2.1%); type: functional; conditions: route intraperitoneal
[18] = test system: Rattus norvegicus; assay: Antinociceptive activity in Wistar rat partial sciatic nerve ligation model assessed as reversal of mechanical allodynia at 100 mg/kg, ip after 120 mins (reference value: 2.9 +/- 0.3%); type: functional; conditions: route intraperitoneal
[19] = test system: Rattus norvegicus; assay: Antinociceptive activity in Wistar rat partial sciatic nerve ligation model assessed as reversal of tactile allodynia at 100 mg/kg, ip after 120 mins relative to control; type: functional; conditions: route intraperitoneal
[20] = test system: Rattus norvegicus; assay: Antinociceptive activity in Wistar rat chronic constriction injury model assessed as reversal of cold allodynia at 100 mg/kg, ip after 30 mins (reference value: 0.6 +/- 2.7%); type: functional; conditions: route intraperitoneal
[21] = organism: Mus musculus; assay: Neurotoxicity in Swiss albino mouse assessed as minimal motor impairment after 4 hrs by rotarod test; type: toxicity, organism-based; conditions: in vivo
In short: (§2)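 Mice, either sex, 20-25 g, dosed at 30, 100 and 300 mg/kg. Minimal motor impairment was scored on the rotarod at 0.5 and 4.0 h. Value reported is the minimum dose showing the effect in half or more of three mice per group.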

[22] = test system: Rattus norvegicus; assay: Antinociceptive activity in Wistar rat partial sciatic nerve ligation model assessed as reversal of cold allodynia at 100 mg/kg, ip after 30 mins (reference value: 4.1 +/- 1.0%); type: functional; conditions: route intraperitoneal
[23] = test system: Rattus norvegicus; assay: Antinociceptive activity in Wistar rat chronic constriction injury model assessed as reversal of cold allodynia at 100 mg/kg, ip after 120 mins (reference value: 5.4 +/- 1.9%); type: functional; conditions: route intraperitoneal
[24] = test system: Rattus norvegicus; assay: Antinociceptive activity in Wistar rat chronic constriction injury model assessed as reversal of mechanical allodynia at 100 mg/kg, ip after 60 mins (reference value: 4.9 +/- 1.0%); type: functional; conditions: route intraperitoneal
[25] = test system: Rattus norvegicus; assay: Antinociceptive activity in Wistar rat chronic constriction injury model assessed as reversal of tactile allodynia at 100 mg/kg, ip after 30 mins (reference value: 3.4 +/- 0.8%); type: functional; conditions: route intraperitoneal
[26] = test system: Rattus norvegicus; assay: Antinociceptive activity in Wistar rat partial sciatic nerve ligation model assessed as reversal of tactile allodynia at 100 mg/kg, ip after 30 mins (reference value: 7.7 +/- 0.7%); type: functional; conditions: route intraperitoneal
[27] = test system: Mus musculus; assay: Antinociceptive activity in Swiss albino mouse assessed as inhibition of acetic acid-induced writhing at 100 mg/kg administered 30 mins prior to acetic acid-challenge measured for 30 mins relative to control; type: functional
In short: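 Swiss albino mice (20–25 g, either sex); writhing induced by i.p. 0.1 mL of 2.0% v/v acetic acid given half an hour after test compound dosing.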

[28] = test system: Rattus norvegicus; assay: Antinociceptive activity in Wistar rat partial sciatic nerve ligation model assessed as reversal of mechanical allodynia at 100 mg/kg, ip after 30 mins (reference value: 2.9 +/- 0.3%); type: functional; conditions: route intraperitoneal
[29] = test system: Rattus norvegicus; assay: Antinociceptive activity in Wistar rat partial sciatic nerve ligation model assessed as reversal of cold allodynia at 100 mg/kg, ip after 60 mins (reference value: 2.5 +/- 0.3%); type: functional; conditions: route intraperitoneal
[30] = organism: Mus musculus; assay: Neurotoxicity in Swiss albino mouse assessed as minimal motor impairment after 0.5 hrs by rotarod test; type: toxicity, organism-based; conditions: in vivo; in short: as §2
[31] = test system: Rattus norvegicus; assay: Antinociceptive activity in Wistar rat partial sciatic nerve ligation model assessed as reversal of spontaneous pain response at 100 mg/kg, ip after 60 mins (reference value: 2.9 +/- 0.3%); type: functional; conditions: route intraperitoneal
[32] = test system: Rattus norvegicus; assay: Antinociceptive activity in Wistar rat chronic constriction injury model assessed as reversal of tactile allodynia at 100 mg/kg, ip after 60 mins (reference value: 1.3 +/- 0.3%); type: functional; conditions: route intraperitoneal
[33] = test system: Rattus norvegicus; assay: Antinociceptive activity in Wistar rat chronic constriction injury model assessed as reversal of spontaneous pain response at 100 mg/kg, ip after 120 mins (reference value: 4.5 +/- 0.2%); type: functional; conditions: route intraperitoneal
[34] = test system: Rattus norvegicus; assay: Antinociceptive activity in Wistar rat chronic constriction injury model assessed as reversal of spontaneous pain response at 100 mg/kg, ip after 60 mins (reference value: 4.6 +/- 0.6%); type: functional; conditions: route intraperitoneal

`COc1ccc2c(c1)c(CC(=O)O)c(C)n2C(=O)c1ccc(Cl)cc1` [INDOMETHACIN] was tested, and the Activity [1] was “Non-toxic”, the inhibition in vivo at 5 mg/kg [2] was 72.1% and the inhibition in vivo at 5 mg/kg [3] was 4.7%. The inhibition in vivo at 5 mg/kg [4] was 96.1% and the Activity [5] was “Non-toxic”.
`CCN1CCc2c(c(C(C)(C)C)nn2C(=O)Nc2ccc(F)cc2F)C1` was tested, and the Activity [6] was 89.3%, the Activity [7] was 56.9% and the Activity [8] was 40%. The Activity [9] was 11.2%, the Activity [10] was 81.6% and the inhibition in vivo at 100 mg/kg [11] was 4.4%. For the same compound, the Activity [12] was 51.7%, the inhibition in vivo at 100 mg/kg [13] was 73.4% and the Activity [14] was 60.2%. For the same compound, the Activity [15] was 64.4%, the Activity [16] was 51.7% and the Activity [17] was 70.8%. For the same compound, the Activity [18] was 43.9%, the Activity [19] was 38.3% and the Activity [20] was 64.3%. The MLD [21] was 100 mg/kg, the Activity [22] was 64.3% and the Activity [23] was 40%. For the same compound, the Activity [24] was 72.9%, the Activity [25] was 61.2% and the Activity [26] was 66.7%. It also gave an inhibition in vivo at 100 mg/kg [27] of 71.9%, an Activity [28] of 60% and an Activity [29] of 64.4%. It also gave an MLD [30] of 100 mg/kg, an Activity [31] of 65% and an Activity [32] of 58.3%. For the same compound, the Activity [33] was 91.6% and the Activity [34] was 85.9%.
